Experimental findings from ChEMBL document CHEMBL3085643, “Synthesis and evaluation in monkey of [(18)F]4-fluoro-N-methyl-N-(4-(6-(methylamino)pyrimidin-4-yl)thiazol-2-yl)benzamide ([(18)F]FIMX): a promising radioligand for PET imaging of brain metabotropic glutamate receptor 1 (mGluR1)” (J Med Chem, 2013) are described below.

Series [1] relates to Brain. Put plainly: Biodistribution in iv dosed rhesus monkey brain measured at 90 mins by PET analysis relative to control. Format: ADME, organism-based, Macaca mulatta. Conditions: in vivo, 1.5 h; call rule not given here. The essentials: (§1)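 Baseline scans in rhesus monkey given the [18F] radioligand i.v. (4.6–6.58 mCi; specific activity 1.67–4.18 Ci/μmol at injection). Ketamine 10 mg/kg i.m. induction, then 1.6% isoflurane/98.4% O2, with the head in a stereotaxic frame. microPET Focus 220 scanning for 120 min in 33 frames (30 s–5 min). Regional uptake, including isocontour-delineated cerebellar grey matter, expressed as SUV.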

Series [2] relates to Plasma. Put plainly: Biodistribution in rhesus monkey plasma at 5.24 mCi, iv after 60 mins by radio-HPLC analysis. Format: ADME, organism-based, Macaca mulatta. The note with it: in vivo, 1 h. The essentials: (§2)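 Single rhesus monkey (7.0 kg) given the radioligand iv (5.24 mCi; 1.4 nmol/kg). Venous blood drawn at 10, 30, 60 and 120 min. Separated plasma analysed by radio-HPLC on a C18 radial-compression column, eluted at 2.0 mL/min with MeOH:H₂O:Et₃N (65:35:0.1). Parent and radiometabolites given as percent of plasma radioactivity; blood-component radioactivity expressed as SUV; decay-corrected.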

In series [3] the test system is Plasma. Put plainly: Biodistribution in rhesus monkey plasma assessed as radiometabolite [18F]-E level at 5.24 mCi, iv after 60 mins by radio-HPLC analysis. Format: ADME, organism-based, Macaca mulatta. The note with it: in vivo, 1 h. The essentials: as §2
The subject of series [4] is Plasma. Put plainly: Biodistribution in rhesus monkey plasma assessed as radiometabolite [18F]-D level at 5.24 mCi, iv after 60 mins by radio-HPLC analysis. It counts as ADME, organism-based, Macaca mulatta. The note with it: in vivo, 1 h. An outline of the steps:
as §2

Series [5] relates to Plasma. Nature of the series: Biodistribution in rhesus monkey plasma assessed as radiometabolite [18F]-C level at 5.24 mCi, iv after 60 mins by radio-HPLC analysis. It counts as ADME, organism-based, Macaca mulatta. Conditions: in vivo, 1 h. An outline of the steps: as §2
Series [6] concerns Plasma. Put plainly: Biodistribution in rhesus monkey plasma assessed as radiometabolite [18F]-B level at 5.24 mCi, iv after 60 mins by radio-HPLC analysis. Conditions: in vivo, 1 h. It counts as ADME, organism-based, Macaca mulatta. The essentials: as §2
Series [7] has as its system Plasma. Put plainly: Biodistribution in rhesus monkey plasma assessed as radiometabolite [18F]-A level at 5.24 mCi, iv after 60 mins by radio-HPLC analysis. It counts as ADME, organism-based, Macaca mulatta. The note with it: in vivo, 1 h. The essentials:
as §2

For series [8], the system named is Plasma. Nature of the series: Biodistribution in rhesus monkey plasma at 5.24 mCi, iv after 2 hrs by radio-HPLC analysis. Format: ADME, organism-based, Macaca mulatta. Conditions: in vivo. An outline of the steps: as §2
The test system of series [9] is Plasma. Put plainly: Biodistribution in rhesus monkey plasma at 5.24 mCi, iv measured at 31 mins by radio-HPLC analysis. Format: ADME, organism-based, Macaca mulatta. Conditions: in vivo. An outline of the steps:
as §2

The next series deals with Blood. Put plainly: Biodistribution in rhesus monkey whole blood at 5.24 mCi, iv up to 150 mins by radio-HPLC analysis. It counts as ADME, organism-based, Macaca mulatta. Conditions: in vivo, 2 h, in the assay text read “120 mins” for “150 mins”. The essentials: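 Venous blood sampled after iv injection of radioligand (5.24 mCi; 1.4 nmol/kg) in one 7.0 kg rhesus monkey. Whole-blood radioactivity was gamma-counted, decay-corrected and expressed as SUV.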

A short description of series [10]: Fraction unbound in human plasma by radio-HPLC analysis. It counts as ADME, cell-free.
Series [11] in a line: Fraction unbound in rhesus monkey plasma by radio-HPLC analysis. Format: ADME, cell-free, Macaca mulatta.
Series [12] can be described thus: Metabolic stability in rhesus monkey plasma assessed as compound remaining after 30 mins by radio-HPLC analysis. The note with it: read-out: Stability. It counts as ADME, cell-free, Macaca mulatta. An outline of the steps:
(§3)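 Radioligand incubated in rhesus monkey whole blood or plasma at room temperature for at least 30 min. Blood lysed with water for 30 s; samples deproteinized with MeCN and spun at 10,000 g. Supernatants analysed by radio-HPLC; precipitates counted to give extraction efficiency. Percent unchanged parent divided by radiochemical purity.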

Series [13] can be described thus: Metabolic stability in rhesus monkey whole blood assessed as compound remaining after 30 mins by radio-HPLC analysis. Format: ADME, tissue-based, Macaca mulatta. The note with it: read-out: Stability. The essentials: as §3
Series [14] in a line: Biodistribution in iv dosed rhesus monkey skull by PET analysis. Format: ADME, organism-based, Macaca mulatta. Conditions: in vivo. An outline of the steps: (§4)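 Baseline brain PET in rhesus monkey: radioligand given intravenously (4.6–6.58 mCi; specific activity 1.67–4.18 Ci/μmol at injection). Ketamine induction (10 mg/kg, i.m.), then 1.6% isoflurane in O₂; head held in a stereotaxic frame. Scan run 120 min in 33 frames (30 s–5 min). Regional uptake taken from regions of interest, cerebellar grey matter delineated by isocontour, expressed as SUV; decay-corrected.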

The subject of series [15] is Brain. Put plainly: Biodistribution in iv dosed rhesus monkey brain administered 30 mins prior to […]-challenge by PET analysis. The note with it: in vivo, 0.5 h, in the assay text read “mGluR5 ligand” for “mGluR1 ligand”. It counts as ADME, organism-based, Macaca mulatta. An outline of the steps: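 Third rhesus monkey (8.1 kg): the mGluR5-selective ligand MTEP (5 mg/kg) given i.v. 30 min after the i.v. [18F] radioligand. Anesthesia was ketamine then isoflurane, with the head in a stereotaxic frame. A 120-min microPET acquisition in 33 frames was run, and regional washout expressed as SUV.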

Series [16] deals with Brain. Nature of the series: Biodistribution in iv dosed rhesus monkey brain administered 30 mins prior to mGluR1 antagonist JNJ-16259685-challenge by PET analysis. Conditions: in vivo, 0.5 h. Format: organism-based, Macaca mulatta. An outline of the steps:
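Displacement challenge in a second rhesus monkey: JNJ-16259685 (3 mg/kg) given i.v. 30 min after the i.v. [18F] radioligand injection. Anesthesia was ketamine 10 mg/kg i.m. then 1.6% isoflurane. The brain was scanned with microPET for 120 min in 33 frames, and regional radioactivity expressed as SUV.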

The subject of series [17] is Brain. Put plainly: Biodistribution in iv dosed rhesus monkey brain measured up to 120 mins by PET analysis. Format: ADME, organism-based, Macaca mulatta. The note with it: in vivo, 2 h. The essentials:
as §1

The test system of series [18] is Brain. Nature of the series: Biodistribution in iv dosed rhesus monkey brain administered 5 mins post mGluR1 antagonist JNJ-16259685-challenge by PET analysis. It counts as organism-based, Macaca mulatta. The note with it: in vivo. The essentials:
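Receptor preblock in the baseline monkey on a separate day: JNJ-16259685 (3 mg/kg) given i.v. 5 min before the i.v. [18F] radioligand (4.6–6.58 mCi). Under ketamine/isoflurane anesthesia in a stereotaxic frame, the brain was scanned with microPET for 120 min in 33 frames. Regional time–activity curves expressed as SUV.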

The nature of series [19]: Biodistribution in iv dosed rhesus monkey cerebellum measured at 2 hrs by PET analysis. Format: ADME, organism-based, Macaca mulatta. Conditions: in vivo. An outline of the steps:
as §4

Series [20] is described as follows: Biodistribution in iv dosed rhesus monkey cerebellum measured at 90 mins by PET analysis. Format: ADME, organism-based, Macaca mulatta. The note with it: in vivo, 1.5 h. An outline of the steps: as §4
The nature of series [21]: Biodistribution in iv dosed rhesus monkey anterior cingulate by PET analysis. Format: ADME, organism-based, Macaca mulatta. Conditions: in vivo. An outline of the steps: as §1
Series [22] can be described thus: Biodistribution in iv dosed rhesus monkey putamen by PET analysis. The note with it: in vivo. Format: ADME, organism-based, Macaca mulatta. The essentials: as §4
In a further series the test system is Hippocampus. Nature of the series: Biodistribution in iv dosed rhesus monkey hippocampus by PET analysis. It counts as ADME, organism-based, Macaca mulatta. The note with it: in vivo. The essentials:
as §4

The nature of series [23]: Biodistribution in iv dosed rhesus monkey frontal cortex by PET analysis. Format: ADME, organism-based, Macaca mulatta. Conditions: in vivo. The essentials:
as §4

The nature of series [24]: Biodistribution in iv dosed rhesus monkey thalamus by PET analysis. Format: ADME, organism-based, Macaca mulatta. The note with it: in vivo. The essentials: as §4
Series [25] is described as follows: Octanol-sodium phosphate buffer distribution coefficient, log D of the compound at pH 7.4. Format: physicochemical. An outline of the steps:
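Measured LogD of the [18F]-labelled compound: distribution between n-octanol and 0.15 M sodium phosphate buffer, pH 7.4; n = 6.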

Series [26] in a line: Biodistribution in iv dosed rhesus monkey cerebellum measured at 12 mins by PET analysis. Format: ADME, organism-based, Macaca mulatta. The note with it: in vivo, 0.2 h. The essentials:
as §4

In the series with Brain [1], `CC(C)Nc1cc(-c2csc(N(C)C(=O)c3ccc([18F])cc3)n2)ncn1` had a Drug uptake of 17%.
Regarding `CNc1cc(-c2csc(N(C)C(=O)c3ccc([18F])cc3)n2)ncn1`, the Drug uptake turned out to be 26% in the series on Plasma [2]; 21% in the series on Plasma [3]; 1% in the series with Plasma [4]; 10% with Plasma [5]; 23% in the series with Plasma [6]; 19% in the series with Plasma [7]. Also, the Drug uptake entry in the series on Plasma [8] is given as “Active”; in the series on Plasma [9], 31%; in the series with Blood, “Active”; in [14], “Not Active”; in the series with Brain [15], “Active”; in the series with Brain [16] it was “Active”. Further, the Drug uptake result in the series on Brain [17] and with Brain [18] was “Active” in each case. Besides, the fraction unbound in series [10] is 0.0114; in series [11], 0.0123. Further, the results for the remaining at 0.5 h in series [12] and in [13] were 98.9% and 98.1%, respectively. In addition, the SUV in series [19] turned out to be 2.8; in [20], 3.32; in [21] it was 2.4; in series [22] it was 2.5; in the series on Hippocampus, 2.5; in series [23], 2.7. The SUV in series [24] turned out to be 2.9; in [26], 5.3. In series [25], this molecule returned a logD of 2.52.

As usually defined, the fraction unbound is the share of the substance not bound to proteins or other matrix. For orientation: logD means lipophilicity at a set pH, counting ionised and neutral species.
